Measurements taken from ChEMBL document CHEMBL1687849, “Lauroside B, a megastigmane glycoside from Laurus nobilis (bay laurel) leaves, induces apoptosis in human melanoma cell lines by inhibiting NF-κB activation” (J Nat Prod, 2011).
Active and inactive are the calls of the source. No cut-off for these calls is given here.

Tests used:
A-375 [1] = experiment: Induction of apoptosis in human A375 cells assessed as early apoptotic cells at 20 uM after 48 hrs by annexin V/propidium iodide based flow cytometry; assay type: functional
In short: (§1)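 A375 cells attached overnight, then treated 48 h with test compound (30 μM) or curcumin (20 μM). Adherent and floating cells pooled, washed in PBS and resuspended at 10^6/mL in HEPES pH 7.4/NaCl/CaCl2 binding buffer. 10^5 cells stained 15 min at room temperature in the dark with FITC-annexin V and PI, then flow cytometry. Quadrants scored as early apoptotic, late apoptotic or necrotic. Three experiments.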

A-375 [2] = experiment: Induction of apoptosis in human A375 cells assessed as late apoptotic cells at 20 uM after 48 hrs by annexin V/propidium iodide based flow cytometry; assay type: functional; in short: as §1
A-375 [3] = experiment: Induction of apoptosis in human A375 cells assessed as necrotic apoptotic cells at 20 uM after 48 hrs by annexin V/propidium iodide based flow cytometry; assay type: functional; in short: as §1
A-375 [4] = experiment: Antiproliferative activity against human A375 cells at 3 to 30 uM by MTT assay; assay type: functional, cell-based; conditions: TDE = time-dependent effect
In short: (§2)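 Cells grown in DMEM with 10% FBS, glutamine, HEPES and antibiotics at 37 °C, 5% CO2. Seeded at 1×10^4 cells/well and treated at 3, 10 or 30 μM for 24, 48 or 72 h. MTT (5 mg/mL stock) then added for 3 h at 37 °C. Crystals dissolved in 50% DMF/20% SDS pH 4.5; OD read at 620 nm. n = 3, mean ± SEM, ANOVA with Bonferroni.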

WM-115 [5] = experiment: Antiproliferative activity against human WM115 cells at 3 to 30 uM by MTT assay; assay type: functional, cell-based; conditions: TDE = time-dependent effect; in short: as §2
SK-MEL-28 [6] = experiment: Antiproliferative activity against human SK-MEL-28 cells at 3 to 30 uM by MTT assay; assay type: functional, cell-based; conditions: TDE = time-dependent effect; in short: as §2
A-375 [7] = experiment: Antiproliferative activity against human A375 cells after 24 to 72 hrs by MTT assay; assay type: functional, cell-based; in short: as §2
WM-115 [8] = experiment: Antiproliferative activity against human WM115 cells after 24 to 72 hrs by MTT assay; assay type: functional, cell-based; in short: as §2
SK-MEL-28 [9] = experiment: Antiproliferative activity against human SK-MEL-28 cells after 24 to 72 hrs by MTT assay; assay type: functional, cell-based; in short: as §2
A-375 [10] = experiment: Antiproliferative activity against human A375 cells at 30 uM after 72 hrs by MTT assay; assay type: functional; conditions: A-375, 72 h; in short: as §2
WM-115 [11] = experiment: Antiproliferative activity against human WM115 cells at 30 uM after 72 hrs by MTT assay; assay type: functional; conditions: WM-115, 72 h; in short: as §2
SK-MEL-28 [12] = experiment: Antiproliferative activity against human SK-MEL-28 cells at 30 uM after 72 hrs by MTT assay; assay type: functional; conditions: SK-MEL-28, 72 h; in short: as §2
[13] = Antiproliferative activity against human NHEM at 3 to 30 uM after 24 to 72 hrs by MTT assay
In short: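 Normal human epidermal melanocytes grown in melanocyte growth medium 2. Seeded at 1×10^4 cells/well and treated at 3, 10 or 30 μM for 24, 48 or 72 h. MTT (5 mg/mL stock) then added for 3 h at 37 °C. Formazan dissolved in 50% DMF/20% SDS pH 4.5; absorbance at 620 nm.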

A-375 [14] = experiment: Induction of apoptosis in human A375 cells assessed as early apoptotic cells at 30 uM after 48 hrs by annexin V/propidium iodide based flow cytometry; assay type: functional; in short: as §1
A-375 [15] = experiment: Induction of apoptosis in human A375 cells assessed as late apoptotic cells at 30 uM after 48 hrs by annexin V/propidium iodide based flow cytometry; assay type: functional; in short: as §1
A-375 [16] = experiment: Induction of apoptosis in human A375 cells assessed as necrotic apoptotic cells at 30 uM after 48 hrs by annexin V/propidium iodide based flow cytometry; assay type: functional; in short: as §1
A-375 [17] = experiment: Activation of caspase 3 in human A375 cells assessed as reduction in pro-caspase 3 at 30 uM by Western blot analysis; assay type: functional, cell-based; conditions: TDE = time-dependent effect
In short: (§3)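 Whole-cell A375 lysates collected 0, 1, 2, 4 and 8 h after 30 μM treatment, made in Tris/HCl pH 7.4 buffer with 0.1% Triton X-100, EDTA, vanadate, PMSF and protease inhibitors. 20 μg protein per lane on SDS-PAGE and nitrocellulose. Probed overnight at 4 °C for pro-caspase-3 and PARP, with β-actin; HRP secondary, ECL detection. Three separate experiments.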

A-375 [18] = experiment: Inhibition of NF-kappaB activation in human A375 cells assessed as IkappaB-alpha degradation at 30 uM by Western blot analysis; assay type: cell-based; conditions: TDE = time-dependent effect
In short: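 A375 cells treated at 30 μM for 1, 2, 4 and 8 h. Cytosolic extracts (40 μg protein) run on SDS-PAGE and transferred to nitrocellulose. Probed overnight at 4 °C for IκB-α, HRP secondary, ECL detection. Three separate experiments.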

A-375 [19] = experiment: Inhibition of NF-kappaB DNA binding activity in human A375 cells at 30 uM after 1 hr by electrophoretic mobility shift assay; assay type: cell-based
In short: (§4)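 A375 cells treated at 30 μM; whole-cell extracts taken at 0, 1, 2, 4, 8 and 24 h. Extract (12 μg protein in 0.1% Triton X-100 buffer) incubated 30 min with 32P-labelled κB probe. Complexes resolved on nondenaturing 4% polyacrylamide gel and quantified by phosphorimaging, normalized to the nonspecific protein-DNA complex in the same lane. Three experiments.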

A-375 [20] = experiment: Inhibition of NF-kappaB DNA binding activity in human A375 cells at 30 uM after 2 hrs by electrophoretic mobility shift assay; assay type: cell-based; in short: as §4
A-375 [21] = experiment: Inhibition of NF-kappaB DNA binding activity in human A375 cells at 30 uM after 4 hrs by electrophoretic mobility shift assay; assay type: cell-based; in short: as §4
A-375 [22] = experiment: Inhibition of NF-kappaB DNA binding activity in human A375 cells at 30 uM after 8 hrs by electrophoretic mobility shift assay; assay type: cell-based; in short: as §4
A-375 [23] = experiment: Inhibition of NF-kappaB DNA binding activity in human A375 cells at 30 uM after 24 hrs by electrophoretic mobility shift assay; assay type: cell-based; in short: as §4
[24] = Decrease in NFkappaB-mediated XIAP gene expression in human A375 cells at 30 uM after 8 hrs by Western blot analysis; assay type: cell-based; conditions: A-375
[25] = Decrease in NFkappaB-mediated c-FLIP gene expression in human A375 cells at 30 uM after 8 hrs by Western blot analysis; assay type: cell-based; conditions: A-375
A-375 [26] = experiment: Activation of caspase 3 in human A375 cells assessed as cleavage of substrate PARP at 30 uM by Western blot analysis; assay type: functional, cell-based; in short: as §3

For `COc1cc(/C=C/C(=O)CC(=O)/C=C/c2ccc(O)c(OC)c2)ccc1O` [CURCUMIN], the Activity (A-375 [1]) was 3.4%, the Activity (A-375 [2]) was 80% and the Activity (A-375 [3]) was 10.3%.

With `C[C@H](/C=C/[C@@]1(O)[C@H](CO)CC(=O)CC1(C)C)O[C@@H]1O[C@H](CO)[C@@H](O)[C@H](O)[C@H]1O` [LAUROSIDE B] the inhibition (A-375 [4]) was “tde”, the inhibition (WM-115 [5]) was “tde” and the inhibition (SK-MEL-28 [6]) was “tde”. The inhibition (A-375 [7]) was “Dose-dependent effect”, the inhibition (WM-115 [8]) was “Dose-dependent effect” and the inhibition (SK-MEL-28 [9]) was “Dose-dependent effect”. It also gave an inhibition at 30 µM (A-375 [10]) of 65%, an inhibition at 30 µM (WM-115 [11]) of 50% and an inhibition at 30 µM (SK-MEL-28 [12]) of 33%. For the same compound, the Activity [13] was “Non-toxic”, the Activity (A-375 [14]) was 0.6% and the Activity (A-375 [15]) was 35%. The Activity (A-375 [16]) was 5.1%, the Activity (A-375 [17]) was “tde” and the Activity (A-375 [18]) was “tde”. It also gave an inhibition (A-375 [19]) of 6%, an inhibition (A-375 [20]) of 20% and an inhibition (A-375 [21]) of 60%. The inhibition (A-375 [22]) was 86%, the inhibition (A-375 [23]) was 100% and the Activity [24] was “Active”. The Activity [25] was “Active” and the Activity (A-375 [26]) was “Active”.
